From ChEMBL document CHEMBL4304743, “Discovery of ( E)- N1-(3-Fluorophenyl)- N3-(3-(2-(pyridin-2-yl)vinyl)-1 H-indazol-6-yl)malonamide (CHMFL-KIT-033) as a Novel c-KIT T670I Mutant Selective Kinase Inhibitor for Gastrointestinal Stromal Tumors (GISTs)” (J Med Chem, 2019)
Calls of active or inactive are those of the source. The rule behind the calls is not given here.

Experiments:
[1] = Tmax in Sprague-Dawley rat at 10 mg/kg, po measured after 5 to 720 mins by LC-tandem mass spectrometry analysis; assay type: ADME, organism-based; conditions: in vivo
How it was run: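 Male Sprague–Dawley rats (190-210 g), fasted 12 h, given 1 mg/kg i.v. or 10 mg/kg p.o. in DMSO/5% glucose water (1:9). Blood sampled at 2–720 min (i.v.) or 5–720 min (p.o.). Plasma proteins precipitated with methanol using caffeine internal standard, then LC-MS/MS. Noncompartmental analysis; F = AUC0-∞ ratio corrected for dose; triplicate ±SD.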

[2] = molecular target: T1, Mast/stem cell growth factor receptor Kit (Homo sapiens, UniProt P10721); test: Inhibition of TEL fused wild type c-KIT (unknown origin) transfected in mouse BaF3 cells assessed as reduction in phosphorylation at Y823 residue after 2 hrs by Western blot analysis; assay type: cell-based
[3] = system: Mast/stem cell growth factor receptor Kit (Homo sapiens), P10721 [UNDEFINED MUTATION]; test: Inhibition of c-KIT 560 to 578 deletion mutant in human GISTT1 cells assessed as reduction in c-KIT autophosphorylation at Y703 residue at 0.1 uM to 3 uM after 1 hr by Western blot analysis; assay type: cell-based
How it was run: (§1)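 Serial compound dilutions applied for 1 h to GIST-T1, GIST-T1-T670I (CRISPR/Cas9 T670I knock-in, clone confirmed by Sanger sequencing) or GIST-5R cells in DMEM with 10% FBS. Cells then lysed and phospho-proteins detected by standard Western blotting.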

[4] = system: Mast/stem cell growth factor receptor Kit (Homo sapiens), P10721 [UNDEFINED MUTATION]; test: Inhibition of c-KIT 560 to 578 deletion/T670I double mutant in human GIST5R cells assessed as reduction in STAT3 phosphorylation after 1 hr by Western blot analysis; assay type: cell-based; how it was run: as §1
GIST882 = test: Antiproliferative activity against human GIST882 cells harboring c-KIT K642E mutant incubated for 72 hrs by CCK8 assay; assay type: functional; conditions: GIST882, 72 h
How it was run: (§2)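 Adherent GIST cells seeded at 1.5-5 × 10^4 cells/mL and left overnight at 37 °C, 5% CO2. Medium then replaced with medium holding serial compound dilutions; 72 h incubation. Viability by CCK-8, absorbance at 450 nm, normalized to DMSO control; GI50 from dose-response fit.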

[5] = system: Mast/stem cell growth factor receptor Kit (Homo sapiens), P10721 [UNDEFINED MUTATION]; test: Inhibition of c-KIT 560 to 578 deletion mutant in human GISTT1 cells assessed as reduction in S6 phosphorylation at S235/S236 residue at 0.1 uM to 3 uM after 1 hr by Western blot analysis; assay type: cell-based; how it was run: as §1
[6] = molecular target: Macrophage colony-stimulating factor 1 receptor (Homo sapiens, UniProt P07333); test: Inhibition of wild-type human partial length CSF1R (I564 to S939 residues) expressed in bacterial expression system after 1 hr by Z-LYTE assay
GISTT1 = test: Antiproliferative activity against human GISTT1 cells harboring c-KIT 560 to 578 deletion mutant incubated for 72 hrs by CCK8 assay; assay type: functional; conditions: GISTT1, 72 h; how it was run: as §2
[7] = system: Mast/stem cell growth factor receptor Kit (Homo sapiens), P10721 [L576P]; test: Inhibition of TEL fused c-KIT L576P mutant (unknown origin) transfected in mouse BAF3 cells assessed as growth inhibition after 72 hrs by CCK8 assay; assay type: cell-based
How it was run: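 Tel-c-KIT-transformed BaF3 lines (IL-3 independent) kept in RPMI 1640 with 10% FBS, 2% L-glutamine and pen/strep. Cells at 1.5 to 5 × 10^4 cells/mL mixed with graded compound and incubated 72 h at 37 °C, 5% CO2. Viability by CCK-8 absorbance at 450 nm, normalized to DMSO. GI50 from dose–response fit.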

[8] = molecular target: T1, Mast/stem cell growth factor receptor Kit; test: Inhibition of wild type c-KIT phosphorylation at Y719 residue in human COLO320DM cells after 2 hrs by Western blot analysis; assay type: cell-based
Mus musculus [9] = test: Inhibition of c-KIT phosphorylation at Y823 residue in tumor of human GIST5R cells xenografted in nude mouse at 100 mg/kg, po administered as single dose and measured at 2 hrs; assay type: functional, organism-based
How it was run: (§3)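 Female nu/nu mice bearing subcutaneous GIST-5R xenografts (cells in Matrigel, right flank) given one oral gavage dose of 100 mg/kg in HKI suspension (0.5% methocellulose/0.4% Tween80 in ddH2O). Tumors collected over a 2 h time course; p-c-KIT, p-ERK and p-AKT assessed by Western blot; plasma drug levels monitored in parallel.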

[10] = molecular target: T1, Mast/stem cell growth factor receptor Kit; test: Inhibition of TEL fused wild type c-KIT (unknown origin) transfected in mouse BaF3 cells assessed as reduction in phosphorylation at Y719 residue after 2 hrs by Western blot analysis; assay type: cell-based
[11] = system: Mast/stem cell growth factor receptor Kit (Homo sapiens), P10721 [UNDEFINED MUTATION]; test: Inhibition of c-KIT 560 to 578 deletion/T670I double mutant in human GISTT1 cells assessed as reduction in ERK phosphorylation at T202/Y204 residue at 0.1 uM to 3 uM after 1 hr by Western blot analysis; assay type: cell-based; how it was run: as §1
[12] = molecular target: Serine/threonine-protein kinase 25 (Homo sapiens, UniProt O00506); test: Inhibition of wild-type human partial length STK25 (V14 to H295 residues) expressed in bacterial expression system after 1 hr by Z-LYTE assay
Mus musculus [13] = test: Inhibition of c-KIT phosphorylation at Y823 residue in tumor of human GIST5R cells xenografted in nude mouse at 100 mg/kg, po administered as single dose and measured after 2 hrs; assay type: functional, organism-based; how it was run: as §3

T1 sequence (P10721 whole entry, the tested form may be a part): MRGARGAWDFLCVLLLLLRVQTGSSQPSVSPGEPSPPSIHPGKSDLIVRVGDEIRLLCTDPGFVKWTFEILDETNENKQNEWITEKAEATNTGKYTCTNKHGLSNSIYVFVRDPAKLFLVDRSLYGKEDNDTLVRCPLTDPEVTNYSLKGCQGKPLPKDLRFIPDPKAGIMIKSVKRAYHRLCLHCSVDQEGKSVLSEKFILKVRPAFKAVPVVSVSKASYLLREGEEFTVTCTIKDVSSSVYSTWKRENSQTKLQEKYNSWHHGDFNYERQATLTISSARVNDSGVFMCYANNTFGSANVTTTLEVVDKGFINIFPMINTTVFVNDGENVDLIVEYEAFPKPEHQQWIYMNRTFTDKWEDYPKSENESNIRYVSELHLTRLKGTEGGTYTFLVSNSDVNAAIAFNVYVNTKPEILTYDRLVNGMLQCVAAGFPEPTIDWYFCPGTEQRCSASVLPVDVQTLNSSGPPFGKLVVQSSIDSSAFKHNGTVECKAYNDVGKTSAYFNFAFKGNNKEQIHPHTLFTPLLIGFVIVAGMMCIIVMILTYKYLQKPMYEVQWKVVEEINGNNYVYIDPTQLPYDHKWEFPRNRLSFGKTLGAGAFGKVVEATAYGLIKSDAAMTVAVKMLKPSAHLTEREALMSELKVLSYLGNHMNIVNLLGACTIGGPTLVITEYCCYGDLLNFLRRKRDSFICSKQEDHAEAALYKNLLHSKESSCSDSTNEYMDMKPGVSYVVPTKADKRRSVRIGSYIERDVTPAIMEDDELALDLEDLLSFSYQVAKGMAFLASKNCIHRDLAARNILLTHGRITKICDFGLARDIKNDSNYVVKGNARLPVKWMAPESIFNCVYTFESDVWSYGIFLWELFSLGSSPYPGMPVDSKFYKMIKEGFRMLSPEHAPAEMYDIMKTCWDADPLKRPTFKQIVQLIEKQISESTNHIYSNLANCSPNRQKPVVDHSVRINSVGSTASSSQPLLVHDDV
Chain of Mast/stem cell growth factor receptor Kit (Homo sapiens), P10721 [UNDEFINED MUTATION] (P10721 whole entry, looked up, stated change not applied, the tested form may be a part): as the sequence (P10721 whole entry, the tested form may be a part) above
Chain of Macrophage colony-stimulating factor 1 receptor (P07333 whole entry, the tested form may be a part): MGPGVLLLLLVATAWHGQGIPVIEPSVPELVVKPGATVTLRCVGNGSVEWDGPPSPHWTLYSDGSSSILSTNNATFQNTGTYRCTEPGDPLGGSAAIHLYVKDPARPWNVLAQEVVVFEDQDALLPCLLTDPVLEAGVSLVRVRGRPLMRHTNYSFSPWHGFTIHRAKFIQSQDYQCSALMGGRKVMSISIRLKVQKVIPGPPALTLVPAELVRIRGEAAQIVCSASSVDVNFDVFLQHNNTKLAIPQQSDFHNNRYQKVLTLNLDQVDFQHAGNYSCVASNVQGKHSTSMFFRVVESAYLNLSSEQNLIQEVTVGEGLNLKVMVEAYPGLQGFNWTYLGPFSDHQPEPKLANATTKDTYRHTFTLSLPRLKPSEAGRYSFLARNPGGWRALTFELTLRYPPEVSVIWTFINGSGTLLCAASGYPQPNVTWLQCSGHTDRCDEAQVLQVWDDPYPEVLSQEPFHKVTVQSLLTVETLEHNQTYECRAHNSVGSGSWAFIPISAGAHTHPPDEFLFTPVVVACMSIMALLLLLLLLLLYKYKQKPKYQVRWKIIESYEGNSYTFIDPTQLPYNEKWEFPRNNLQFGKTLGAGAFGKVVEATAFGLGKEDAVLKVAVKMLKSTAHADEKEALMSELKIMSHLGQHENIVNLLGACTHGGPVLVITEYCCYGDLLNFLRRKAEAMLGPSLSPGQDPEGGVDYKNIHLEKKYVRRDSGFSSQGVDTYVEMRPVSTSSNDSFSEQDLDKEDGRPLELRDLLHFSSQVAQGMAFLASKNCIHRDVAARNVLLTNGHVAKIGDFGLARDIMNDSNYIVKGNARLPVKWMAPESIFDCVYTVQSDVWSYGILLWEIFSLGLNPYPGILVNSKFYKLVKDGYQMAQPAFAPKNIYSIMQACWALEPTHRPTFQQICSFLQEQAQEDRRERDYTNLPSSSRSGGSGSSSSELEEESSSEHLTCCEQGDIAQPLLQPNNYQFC
Chain of Serine/threonine-protein kinase 25 (O00506 whole entry, the tested form may be a part): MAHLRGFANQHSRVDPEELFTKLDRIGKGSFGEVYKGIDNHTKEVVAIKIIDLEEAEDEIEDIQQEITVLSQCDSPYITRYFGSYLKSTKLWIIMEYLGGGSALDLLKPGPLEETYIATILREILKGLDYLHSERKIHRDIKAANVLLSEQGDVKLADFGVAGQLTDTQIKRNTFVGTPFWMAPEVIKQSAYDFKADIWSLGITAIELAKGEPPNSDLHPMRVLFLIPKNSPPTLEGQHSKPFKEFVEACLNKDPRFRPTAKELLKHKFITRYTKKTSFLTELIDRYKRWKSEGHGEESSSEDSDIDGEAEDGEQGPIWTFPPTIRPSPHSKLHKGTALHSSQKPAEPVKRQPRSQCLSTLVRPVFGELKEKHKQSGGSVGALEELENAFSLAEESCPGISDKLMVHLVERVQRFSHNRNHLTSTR
Chain of Mast/stem cell growth factor receptor Kit (Homo sapiens), P10721 [L576P] (P10721 whole entry L576P, the tested form may be a part): as the sequence (P10721 whole entry, the tested form may be a part) above, with L576P counted along it

O=C(CC(=O)Nc1ccc2c(/C=C/c3ccccn3)n[nH]c2c1)Nc1cccc(F)c1
Tmax [1]: 1.7 h
EC50 [2]: > 1000 nM
inhibition [3]: Active
inhibition [4]: Dose-dependent effect
GI50 (GIST882): 296 nM
inhibition [5]: Active
IC50 [6]: 14.2 to 14.3 nM
GI50 (GISTT1): 52 nM
GI50 [7]: 157 nM
EC50 [8]: 1430 nM
inhibition (Mus musculus [9]): Active
EC50 [10]: > 1000 nM
inhibition [11]: Active
IC50 [12]: > 10000 nM
inhibition (Mus musculus [13]): inactive
